Screening results as filed in PubChem.
Most compounds without a hit are left out; they make up all but 4.3% or so of the library.
STAT1 act: STAT1 signaling activators, primary screen, cell-based, HTS, luciferase reporter | NIH 3T3 STAT1-luciferase reporter, IFN-gamma, luminescence; 100% = IFN-gamma alone, no compound | activation (% of control), % at 5.5 µM | actives 2.6% (n = 200,000);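 active means activation above the screen-wide mean activation plus 3 SD, cut at about 130% in these data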;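 further: raw ratio to IFN-gamma control signal so 100% means no change and 0% no light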
FLuc act counter: FLuc activators, initial screening, artefact control for FLuc-dependent activation tests, biochemical, ATPlite luminescence. activation factor at 10 µM. AID 1027, 2008. 200,000 tested, under 10 active. ATPlite luciferase biochemical, 10 min; 0 = ATP-free wells, 1 = DMSO control;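 active means luciferase activation factor, scaled between plate controls, of at least 2 with compound at 10 µM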
Target sequence (P08659 whole entry, looked up): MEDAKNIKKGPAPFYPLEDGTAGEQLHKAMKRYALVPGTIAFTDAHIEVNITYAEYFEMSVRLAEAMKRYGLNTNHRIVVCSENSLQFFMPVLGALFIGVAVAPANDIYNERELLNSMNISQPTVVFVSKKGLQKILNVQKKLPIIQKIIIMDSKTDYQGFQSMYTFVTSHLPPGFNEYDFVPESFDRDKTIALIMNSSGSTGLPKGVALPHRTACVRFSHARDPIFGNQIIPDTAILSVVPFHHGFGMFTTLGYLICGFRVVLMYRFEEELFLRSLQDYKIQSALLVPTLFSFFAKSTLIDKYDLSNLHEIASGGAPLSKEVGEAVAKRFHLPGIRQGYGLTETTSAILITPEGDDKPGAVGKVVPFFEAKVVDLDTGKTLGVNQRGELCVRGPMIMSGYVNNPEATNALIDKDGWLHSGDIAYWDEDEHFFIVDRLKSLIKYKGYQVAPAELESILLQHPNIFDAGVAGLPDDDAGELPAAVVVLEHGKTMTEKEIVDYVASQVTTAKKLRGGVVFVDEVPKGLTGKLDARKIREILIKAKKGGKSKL
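test system = cell-free luciferase reagent | medium = PBS as buffer for the ATP substrate | dosing = test compounds dosed from 2 mM stocks in 100% DMSO | incubation = 10 min at ambient temperature | detection = luminescence measurement of luciferase light output | benchmarks = low control with PBS replacing ATP, high control enzyme plus ATP without compound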
NF-kB expr up: activators of NF-kB expression in neurons, primary screen, cell-based, HTS; human neuronal cells, NF-kB reporter expression; stronger effect = higher value; actives 1.6% (n = 190,000); fold change at 12.5 µM; in the data active means fold change above about 3.3
APP 5'UTR act: activators of APP 5'UTR luciferase reporter, primary screen, SH-SY5Y cells | SH-SY5Y APP 5'UTR luciferase reporter, luminescence; zero percent = DMSO vehicle wells | activation, % at 2 µM | actives 1% (n = 190,000) | AID 1276, 2008;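 active means activation above a set limit, based on mean plus 3 SD of controls, cut at about 140% in these data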
FLuc inhib CS: firefly luciferase enzyme inhibitors, primary screen, artefact control for luciferase-based inhibitor screens, biochemical, luminescence, ATPLite | 10 min | inhibition, % at 10 µM | actives 1.5% (n = 200,000) | Luciferin 4-monooxygenase (Photinus pyralis), P08659;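 active means inhibition above about 50% when tested at 10 µM, limit read from the data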
Starred values were filed as active, the others as inactive; nt = no result given.

SMILES	STAT1 act	FLuc act counter	NF-kB expr up	APP 5'UTR act	FLuc inhib CS
Cc1oc(-c2ccccc2Cl)nc1CN1CCCCC1c1cccnc1 (stereo unspecified)	98	1.1	1	1	-5
O=C(NCc1cccnc1)NC1(C(F)(F)F)Oc2ccccc2O1	103	1.1	3.5*	-15	-7
Cc1ccc2oc(-c3cccc(NC(=O)/C=C/c4cccc([N+](=O)[O-])c4)c3C)nc2c1	136*	0.8	0.95	90	20
CCOc1cc(/C=C2/NC(=O)N(Cc3ccccc3F)C2=O)ccc1O	104	1.1	5.9*	-25	-5
Nc1ccc(N(CCO)CCO)cc1	102	1.1	0.76	3	-5
CC(c1ccccc1)N1CCN(C(=O)CCl)CC1 (stereo unspecified)	85	1.1	1.3	3	-6
Clc1ncnc2c1oc1ccccc12	142*	1.1	3.1	86	-5
C=CCn1c(CCCNC(=O)c2ccccc2OC)nc2ccccc21	88	1.1	1.3	7	-6
COc1ccc(C)cc1NC(=O)C(c1ccccc1)N1CCNC(=O)C1 (stereo unspecified)	98	1	1.2	9	-3
Cc1nc2sc(-c3ccccc3)cc2c(=O)n1-n1cccc1	145*	0.8	1.1	142*	17
O=C(CSc1nnc(C2CCCCC2)n1Cc1ccccc1)NCc1ccco1	95	1.1	1.6	-8	-6
Cn1c(O)c(N=NC(=O)Cn2c(C(F)(F)F)nc3ccccc32)c2ccccc21	95	1.1	1	-1	-6
Brc1ccc(NCc2cccc3ccccc23)nc1	111	1	1.7	-12	-3
COc1cc(/C=N/Nc2nnc3c(n2)[nH]c2ccccc23)ccc1O	133*	0.9	1.2	10	11
O=c1[nH]cnc2cc(-c3ccccc3)sc12	109	0.5	1.3	30	49
CC(C)c1ccc(-c2cc(C(=O)NN3CCN(C)CC3)c3ccccc3n2)cc1	115	0.1	1.1	50	88*
Oc1ccc(-c2csc(-c3c[nH]c4ccccc34)n2)c(O)c1	144*	0.9	4.2*	107	9
CN(C)C(=O)CSc1nnc2sc3ccccc3n12	101	1.1	nt	18	-8
O=C1C2C3C=CC(CC3)C2C(=O)N1/N=C/c1ccc(O)cc1 (stereo unspecified)	106	0.4	1.3	18	63*
c1ccc(-c2cc(-c3nc(-c4ccccn4)no3)c3ccccc3n2)cc1	103	nt	nt	-2	nt
COC(=O)CC(NC(=O)c1ccc(C)cc1)c1ccccc1 (stereo unspecified)	109	0.3	1	31	65*
Clc1ccc(/C=C/c2nc3ccccc3[nH]2)c(Cl)c1	39	0	2	221*	96*
Cc1nn2cc(-c3ccccc3)nc2s1	144*	0.5	5.4*	114	47
Cc1cccc(OCC2CCCN(Cc3nc(C4CC4)no3)C2)c1 (stereo unspecified)	100	1.1	0.98	25	-7
O=[N+]([O-])c1ccc(N/N=C/c2ccc[nH]2)cc1	90	0.9	26*	-65	8
SMILES	STAT1 act	FLuc act counter	NF-kB expr up	APP 5'UTR act	FLuc inhib CS
COc1ccc(-c2cc(C(=O)N3CCCCC3)no2)cc1OC	132*	1	1.9	46	1
COc1ccc(/C(C)=N\NS(C)(=O)=O)c(OC)c1	99	1	0.91	14	1
Cc1ccc(C(=O)Nc2ccc(Br)c(C(F)(F)F)c2)cc1	143*	1	3.2	108	0
O=C(N/N=C/c1ccc2c(c1)OCO2)c1ccccn1	100	0.1	2.2	56	88*
Cc1cccc(NC(=S)NC(C)(C)CC(C)(C)C)c1	95	1.1	1.1	10	-6
O=C(Oc1cc(Cl)ccc1Cl)c1ccc(N2CCOCC2)c([N+](=O)[O-])c1	98	1	1.1	-15	-2
NC(=O)c1ccc(NC(=O)c2ccc3c(c2)OCO3)cc1	139*	0.8	2.5	38	25
COc1cc2c(cc1OC)C(Nc1ccccc1)=NC(C)(C)C2	99	1.1	1.3	4	-5
Cc1ccc2nc(-c3ccc(NC(=O)CN4CCN(C(=O)c5ccco5)CC4)cc3)sc2c1	128	0.6	4.4*	149*	35
COc1ccc(-c2cc3c(nn2)-c2ccccc2C3=O)cc1	42	0.1	1.6	45	94*
Cc1ccc(SCn2nnc3ccccc3c2=O)c(C)c1	141*	0.9	2.9	76	5
Cc1ccc(C)c(NC(NC(=O)c2ccccn2)C(Cl)(Cl)Cl)c1 (stereo unspecified)	100	1	1.1	9	0
Cc1ccccc1C(=O)Nc1ccc(C(=O)N/N=C/c2ccc(O)c(Br)c2)cc1	92	1	0.91	-10	-5
Cc1c(/C=C/C(=O)c2cccs2)cnn1C	104	0.6	2.3	11	43
CC(C)NC(=O)CSc1nnc(-c2ccc(F)cc2)c2ccccc12	91	1	1.2	15	-1
O=C(Cc1ccccc1)Nc1ccc2c(c1)CCC2	133*	0.9	2	32	15
Cc1ccc(-c2nc(-c3ccccn3)no2)cc1Cl	28	0	0.59	159*	95*
CC1(C)C2CC=C(/C=N/NC(=S)NCCc3ccccc3)C1C2 (stereo unspecified)	106	1.1	0.91	-3	-8
Nc1ccccc1C#Cc1ccccc1	146*	0.8	8.7*	119	24
Cn1c(CNc2ccccc2O)nc2ccccc21	100	1	1.4	9	-1
O=C(NC1CCCCCC1)C1Cc2ccccc2CN1C(=O)c1ccco1 (stereo unspecified)	100	1.1	1.3	1	-5
c1ccc(C2=Nc3ccccc3NC(c3ccccc3)C2)cc1 (stereo unspecified)	123	1	3	18	0
CC1CCc2sc(C(=O)OCC(=O)NCc3ccc(F)cc3)cc2C1 (stereo unspecified)	99	1	0.97	0	-3
Cc1cc(/C=N/O)c(C)n1-c1ccc(Br)cc1	106	1	0.79	0	2
Cc1cccc(C)c1N=Cc1c(O)n(-c2nccs2)c(=O)c2ccccc12	109	1	0.81	-19	-4
SMILES	STAT1 act	FLuc act counter	NF-kB expr up	APP 5'UTR act	FLuc inhib CS
Cc1nnc(NC(=O)CSc2ccc3nnc(-c4cccnc4)n3n2)s1	100	1	1	9	0
Cc1ccc(C(=O)Nc2ccc3c(c2)OCCO3)o1	110	0.2	4*	107	84*
CC(C)(C)CN1CCNC(=O)C1CC(=O)NCCc1ccccc1F (stereo unspecified)	97	1	0.94	-7	1
CCNC(=S)N/N=C/c1cccc(C)c1	111	0.8	1.6	9	16
COc1ccccc1N1CCN(/N=C/C=C\c2ccco2)CC1	137*	0.8	4*	73	20
O=C1C(=C2SCCCS2)CC/C1=C\c1ccc(F)cc1	73	0.1	2.4	49	93*
